The text below walks through data of ChEMBL document CHEMBL4414566, “Cytotoxicity and Anti-inflammatory Properties of Apigenin-Derived Isolaxifolin” (J Nat Prod, 2019).

The source made the active and inactive calls. The rule behind the calls is not given here.

The subject of data set [1] is RAW264.7. As to the kind of experiment: Antiinflammatory activity against LPS-activated mouse RAW264.7 cells assessed as reduction in IL6 mRNA expression at 3.1 uM preincubated with LPS for 24 hrs followed by compound addition and measured after 24 hrs by qRT-PCR analysis. In kind it is functional, cell-based. Put shortly: (§1)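 RAW 264.7 cells (DMEM, 10% FBS, 37 °C, 5% CO2) seeded at 1 × 10^5/well and held 4 h. LPS 1.0 μg/mL was added for 24 h, then medium was replaced with test agent (0.8, 1.6, 3.1 μM or 2.3, 4.6, 9.2 μM) for 24 h. TNF-α and IL-6 transcripts were quantified by real-time qPCR against GAPDH. Triplicates, mean ± SD.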

Data set [2] relates to RAW264.7. Put plainly: Antiinflammatory activity against LPS-activated mouse RAW264.7 cells assessed as reduction in TNFalpha mRNA expression at 3.1 uM preincubated with LPS for 24 hrs followed by compound addition and measured after 24 hrs by qRT-PCR analysis. Type of data set: functional, cell-based. Put shortly:
as §1
(In general: In qPCR the cycle at which signal appears reflects the starting amount.)

Data set [3] has as its system RAW264.7. Put plainly: Antiinflammatory activity in mouse RAW264.7 cells assessed as reduction in LPS-induced IL6 production at 0.8 to 3.1 uM preincubated with LPS for 24 hrs followed by compound addition and measured after 24 hrs by ELISA. In kind it is functional, cell-based. The essentials: (§2)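 Murine RAW 264.7 macrophages, 1 × 10^5/well, 4 h settling, then LPS (1.0 μg/mL) for 24 h. Medium was swapped for test solutions (0.8–3.1 μM or 2.3–9.2 μM), or DXM 254.8 μM as positive control, for another 24 h. Secreted NO was measured by Griess assay; TNF-α and IL-6 by ELISA. Run in triplicate, mean ± SD.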
(In general: In an ELISA, binding on a coated surface is turned into a signal by an enzyme label.)

Data set [4] has as its system RAW264.7. As to the kind of experiment: Antiinflammatory activity in mouse RAW264.7 cells assessed as inhibition of LPS-induced NO production at 0.8 to 3.1 uM measured after 24 hrs by griess reagent based assay. In kind it is functional, cell-based. Put shortly:
as §2
Background: Griess reagent forms a coloured azo dye with nitrite.

Data set [5] can be described thus: Cytotoxicity against mouse RAW264.7 cells assessed as reduction in cell viability incubated for 24 hrs by MTT assay. Type of data set: cell-based. As to conditions: read-out: MNCC. The essentials:
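MTT viability assay: RAW 264.7 cells seeded at 2.5 × 10^4 cells/well, cultured 12 h, then given five concentrations from serial dilution (up to 6.2 or 9.2 μM; final DMSO <1%) for 24 h. Viability was calculated relative to untreated blank control; n = 3, mean ± SD.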

Data set [6] relates to MDA-MB-231. Put plainly: Induction of apoptosis in human MDA-MB-231 cells assessed as late apoptotic cells at 17.3 uM incubated for 48 hrs by annexin V-FITC/PI based flow cytometric analysis (Rvb= 2.82%). In kind it is functional.
The subject of data set [7] is MDA-MB-231. Put plainly: Induction of apoptosis in human MDA-MB-231 cells assessed as late apoptotic cells at 12.4 uM incubated for 48 hrs by annexin V-FITC/PI based flow cytometric analysis (Rvb= 2.82%). Type of data set: functional.
Data set [8] relates to MDA-MB-231. Put plainly: Induction of apoptosis in human MDA-MB-231 cells assessed as early apoptotic cells at 12.4 uM incubated for 48 hrs by annexin V-FITC/PI based flow cytometric analysis (Rvb= 0.24%). Type of data set: functional.
Data set [9] deals with MDA-MB-231. Put plainly: Induction of apoptosis in human MDA-MB-231 cells assessed as late apoptotic cells at 8.6 uM incubated for 48 hrs by annexin V-FITC/PI based flow cytometric analysis (Rvb= 2.82%). Type of data set: functional.
The subject of data set [10] is MDA-MB-231. As to the kind of experiment: Induction of apoptosis in human MDA-MB-231 cells assessed as viable cells at 8.6 uM incubated for 48 hrs by annexin V-FITC/PI based flow cytometric analysis (Rvb= 96.21%). Type of data set: functional. Conditions: MDA-MB-231, 48 h, read-out: Activity.
The test system of data set [11] is MDA-MB-231. Put plainly: Induction of cell cycle arrest in human MDA-MB-231 cells assessed as accumulation of cells at S phase at 17.3 uM incubated for 48 hrs by PI/RNase staining based flow cytometric analysis (reference value: 39.2%). In kind it is functional. The essentials: (§3)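 Cell-cycle analysis: MDA-MB-231 cells were preincubated 24 h, then treated with 8.6, 12.4 or 17.3 μM for 48 h. Cells were pelleted, fixed in 75% ethanol at −20 °C overnight, and stained with PI/RNase for 15 min in the dark at ambient temperature. About 10 000 cells per well were analyzed by flow cytometry for DNA content.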

Data set [12] has as its system MDA-MB-231. As to the kind of experiment: Induction of cell cycle arrest in human MDA-MB-231 cells assessed as accumulation of cells at G0/G1 phase at 17.3 uM incubated for 48 hrs by PI/RNase staining based flow cytometric analysis (reference value: 50.4%). Type of data set: functional. The essentials: as §3
A further data set relates to HepG2. As to the kind of experiment: Antiproliferative activity against human HepG2 cells assessed as cell viability at 24.7 uM incubated for 48 hrs by methylene blue assay relative to control. Type of data set: functional. As to conditions: HepG2, 48 h, read-out: Activity. Put shortly:
(§4)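 MDA-MB-231, MCF-7, HepG2 and LNCaP cells were grown in DMEM; HCT-116 and LO-2 in RPMI-1640; all with 10% FBS at 37 °C, 5% CO2. Cells seeded at 1.5 × 10^5 cells/mL and incubated overnight (~12 h), then exposed to 6.2–30.9 μM or 23.1–185.0 μM (final DMSO <0.1%) for 48 h. Read by methylene blue staining; viability = Abs treated/Abs untreated × 100%, triplicate.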

A further data set relates to MCF7. As to the kind of experiment: Antiproliferative activity against human MCF7 cells assessed as cell viability at 24.2 uM incubated for 48 hrs by methylene blue assay relative to control. In kind it is functional. Conditions: MCF7, 48 h, read-out: Activity. Put shortly: as §4
Data set [13] has as its system MDA-MB-231. As to the kind of experiment: Antiproliferative activity against human MDA-MB-231 cells assessed as cell viability at 17.3 uM incubated for 48 hrs by methylene blue assay relative to control. In kind it is functional. As to conditions: MDA-MB-231, 48 h, read-out: Activity. The essentials: as §4
The subject of data set [14] is MDA-MB-231. As to the kind of experiment: Induction of mitochondrial membrane potential loss in human MDA-MB-231 cells assessed as cell population with intact mitochondrial membrane potential by measuring red fluorescence at 8.6 uM incubated for 48 hrs by JC1 staining based flow cytometric analysis (reference value: 92.04%). In kind it is functional. Put shortly:
(§5)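 MDA-MB-231 cells in DMEM/10% FBS exposed 48 h to 0, 8.6, 12.4 or 17.3 μM. Harvested cells stained with JC-1 for 15 min in the dark, then analysed by flow cytometry. Excitation 488 nm; green emission read at 525 nm, red at 590 nm. Output given as percent green-to-red fluorescence intensity ratio. Triplicate, mean ± SD.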

In data set [15] the test system is MDA-MB-231. Put plainly: Induction of mitochondrial membrane potential loss in human MDA-MB-231 cells assessed as cell population with intact mitochondrial membrane potential by measuring red fluorescence at 12.4 uM incubated for 48 hrs by JC1 staining based flow cytometric analysis (reference value: 92.04%). Type of data set: functional. Put shortly: as §5

Data set [16] relates to MDA-MB-231. Put plainly: Induction of mitochondrial membrane potential loss in human MDA-MB-231 cells cell population with mitochondrial membrane potential collapse by measuring green fluorescence at 12.4 uM incubated for 48 hrs by JC1 staining based flow cytometric analysis (reference value: 7.96%). In kind it is functional. The essentials:
as §5

For data set [17], the system named is MDA-MB-231. As to the kind of experiment: Induction of apoptosis in human MDA-MB-231 cells assessed as increase in late apoptotic cells population incubated for 48 hrs by annexin V-FITC/PI based flow cytometric analysis. Type of data set: functional, cell-based.

Regarding `CC(C)=CCc1c2c(c(O)c3c(=O)cc(-c4ccc(O)cc4)oc13)C=CC(C)(C)O2` [LAXIFOLIN], the result in the data set with RAW264.7 [1], with RAW264.7 [2] and in the data set with RAW264.7 [3] was Active. In the data set on RAW264.7 [4], the inhibition result is “Active”. Further, the MNTC at 24 h in data set [5] worked out at 3.1 µM. The Activity is 24.55% in the data set on MDA-MB-231 [6]; 12.89% in the data set on MDA-MB-231 [7]; 0.58% in the data set with MDA-MB-231 [8]; 9.8% in the data set on MDA-MB-231 [9]; 26.8% in the data set on MDA-MB-231 [11]; 63.3% in the data set with MDA-MB-231 [12]. Besides, the Activity with MDA-MB-231 [14] is 83.51%; in the data set with MDA-MB-231 [15] it was 84.3%; in the data set with MDA-MB-231 [16], 15.7%; in the data set with MDA-MB-231 [17] it was “Dose-dependent effect”. For the same compound, the viability at 8.6 µM in the data set with MDA-MB-231 [10] stood at 88.3%. Moreover, in the data set with HepG2, the viability at 24.7 µM was 20%. Further, in the data set on MCF7, the viability at 24.2 µM came out at 20%. The viability at 17.3 µM in the data set with MDA-MB-231 [13] worked out at 20%.
